Assays:
[1] = molecular target: T1, Sodium-dependent dopamine transporter (Rattus norvegicus, UniProt P23977); assay: Binding affinity for DA transporter using [125I]RTI-55 in frozen rat caudate membranes; type: cell membranes
Summary of the method: (§1)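 Rat caudate membranes as stated in the lines. For NET binding, 5 mM KCl and 300 mM NaCl were added. Radioligand was in protease inhibitors (chymostatin, leupeptin, EDTA, EGTA). Ended by filtration over PEI-presoaked GF/B filters; Ki derived.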

[2] = molecular target: T2, Sodium-dependent serotonin transporter (Rattus norvegicus, UniProt P31652); assay: Reuptake inhibitory activity against Serotonin transporter
Summary of the method: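 [³H]5-HT uptake in crude synaptosomes from rat whole brain minus caudate, in Krebs phosphate buffer pH 7.4 with 1 mg/mL ascorbic acid and 50 μM pargyline. Stopped after 30 min by Tris-HCl/NaCl wash buffer and rapid GF/B filtration. Run twice, each in triplicate.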

[3] = molecular target: T3, Norepinephrine transporter (Rattus norvegicus, UniProt Q9WTR4); assay: Reuptake inhibitory activity against NE transporter; type: functional
[4] = molecular target: T3, Norepinephrine transporter; assay: Displacement of from norepinephrine transporter of frozen rat caudate membranes; type: cell membranes, Membrane; summary of the method: as §1
[5] = molecular target: T1, Sodium-dependent dopamine transporter; assay: Reuptake inhibitory activity against dopamine DA transporter
[6] = molecular target: T2, Sodium-dependent serotonin transporter; assay: (§2) Displacement of [125I]RTI-55 from serotonin transporter of frozen rat caudate membranes; type: cell membranes, Membrane; summary of the method: as §1
[7] = molecular target: T2, Sodium-dependent serotonin transporter; assay: as §2; type: cell membranes, Membrane; remark: listed apart in the source
Summary of the method: as §1, with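 “lines. Incubated 18–24 h at 4 °C to equilibrium with radioligand and test drug in 55.2 mM sodium phosphate buffer, pH 7.4, with 1 mg/mL BSA.” for “lines.”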

T3 sequence (Q9WTR4 whole entry): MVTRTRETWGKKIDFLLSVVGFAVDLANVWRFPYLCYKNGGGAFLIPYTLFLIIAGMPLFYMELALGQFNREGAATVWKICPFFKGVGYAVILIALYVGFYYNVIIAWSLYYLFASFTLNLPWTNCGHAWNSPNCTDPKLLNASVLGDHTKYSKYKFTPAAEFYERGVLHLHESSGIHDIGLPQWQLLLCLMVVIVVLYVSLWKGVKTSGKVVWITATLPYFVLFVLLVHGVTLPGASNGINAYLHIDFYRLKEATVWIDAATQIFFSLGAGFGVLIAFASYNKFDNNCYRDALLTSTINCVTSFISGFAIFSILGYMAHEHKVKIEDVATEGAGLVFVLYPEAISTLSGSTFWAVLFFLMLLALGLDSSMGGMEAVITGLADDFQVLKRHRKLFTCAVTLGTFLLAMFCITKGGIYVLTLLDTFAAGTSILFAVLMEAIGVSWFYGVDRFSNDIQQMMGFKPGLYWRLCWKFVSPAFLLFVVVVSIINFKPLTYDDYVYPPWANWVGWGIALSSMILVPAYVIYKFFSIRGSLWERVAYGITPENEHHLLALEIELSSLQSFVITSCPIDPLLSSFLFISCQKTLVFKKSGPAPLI
T2 sequence (P31652 whole entry): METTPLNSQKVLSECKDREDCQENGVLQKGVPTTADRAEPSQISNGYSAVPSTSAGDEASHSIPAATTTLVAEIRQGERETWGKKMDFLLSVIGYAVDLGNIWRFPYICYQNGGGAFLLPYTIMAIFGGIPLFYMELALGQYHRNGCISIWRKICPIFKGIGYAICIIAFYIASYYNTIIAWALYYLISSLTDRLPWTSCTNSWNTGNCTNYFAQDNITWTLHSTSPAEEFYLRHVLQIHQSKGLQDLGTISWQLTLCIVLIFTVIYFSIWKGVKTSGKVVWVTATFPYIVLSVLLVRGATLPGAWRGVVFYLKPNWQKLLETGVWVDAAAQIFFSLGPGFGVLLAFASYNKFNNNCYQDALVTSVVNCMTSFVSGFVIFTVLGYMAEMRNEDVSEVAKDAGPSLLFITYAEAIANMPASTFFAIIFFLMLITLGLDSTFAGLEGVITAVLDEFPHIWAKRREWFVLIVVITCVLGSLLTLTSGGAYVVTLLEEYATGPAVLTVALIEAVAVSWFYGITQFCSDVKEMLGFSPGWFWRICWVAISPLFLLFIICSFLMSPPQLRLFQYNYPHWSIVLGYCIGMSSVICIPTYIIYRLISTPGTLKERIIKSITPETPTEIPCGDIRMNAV
T1 sequence (P23977 whole entry): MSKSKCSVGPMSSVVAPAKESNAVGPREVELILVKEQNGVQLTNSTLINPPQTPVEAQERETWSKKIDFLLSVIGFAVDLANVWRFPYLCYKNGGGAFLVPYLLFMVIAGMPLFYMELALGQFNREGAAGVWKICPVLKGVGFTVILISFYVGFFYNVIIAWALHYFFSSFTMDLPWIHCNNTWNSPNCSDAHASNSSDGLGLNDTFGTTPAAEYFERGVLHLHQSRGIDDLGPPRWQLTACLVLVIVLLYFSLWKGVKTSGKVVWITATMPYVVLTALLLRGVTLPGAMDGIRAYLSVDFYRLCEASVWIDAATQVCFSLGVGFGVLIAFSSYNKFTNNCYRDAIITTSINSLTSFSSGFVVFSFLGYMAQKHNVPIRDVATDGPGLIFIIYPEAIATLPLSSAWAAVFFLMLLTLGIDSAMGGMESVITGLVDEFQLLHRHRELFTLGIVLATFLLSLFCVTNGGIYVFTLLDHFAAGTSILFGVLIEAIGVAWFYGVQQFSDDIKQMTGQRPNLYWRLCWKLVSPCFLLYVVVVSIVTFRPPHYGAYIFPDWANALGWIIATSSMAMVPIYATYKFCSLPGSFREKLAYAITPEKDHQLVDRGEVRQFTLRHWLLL

Row | Structure (SMILES) | Ki [1] | Ki [2] | Ki [3] | Ki [4] | Ki [5] | Ki [6] | Ki [7]
1 | CN[C@@H]1C[C@@H](c2ccc(Cl)c(Cl)c2)c2ccc(OC)cc21 | 9 nM | 19 nM | 34 nM | 7 nM | 12 nM | 0.7 nM | 
2 | CN[C@H]1C[C@H](c2ccc(Cl)c(Cl)c2)c2ccc(OC)cc21 | 600 nM | 109 nM | 650 nM | 820 nM | 600 nM |  | 51 nM
3 | CNC1CC(c2ccc(Cl)c(Cl)c2)c2ccc(OC)cc21 (cis isomer) | 96 nM |  |  | 170 nM |  |  | 0.3 nM
4 | CCN(CC)C1CC(c2ccc(Cl)c(Cl)c2)c2ccc(OC)cc21 (cis isomer) | 1310 nM |  |  | > 4700 nM |  | 26 nM | 
5 | CNC1CC(c2ccc(Cl)c(Cl)c2)c2ccc(OC)cc21 (trans isomer) | 12 nM |  |  | 15 nM |  | 1.1 nM | 
6 | CNC1CC(c2ccc(Cl)c(Cl)c2)c2ccc(O)cc21 (trans isomer) | 11 nM |  |  | 24 nM |  | 3 nM | 
7 | CCN(CC)C1CC(c2ccc(Cl)c(Cl)c2)c2ccc(O)cc21 (trans isomer) | 40 nM |  |  | 1330 nM |  | 0.7 nM | 
8 | CCN(CC)C1CC(c2ccc(Cl)c(Cl)c2)c2ccc(OC)cc21 (trans isomer) | 140 nM |  |  | 1010 nM |  | 1.3 nM | 

From ChEMBL document CHEMBL1148277, “Synthesis and pharmacological evaluation of 3-(3,4-dichlorophenyl)-1-indanamine derivatives as nonselective ligands for biogenic amine transporters” (J Med Chem, 2004)
